{"data": "Published values of several laboratories", "RET": "Proto-oncogene tyrosine-protein kinase receptor Ret (RET, Homo sapiens, UniProt P07949)", "RET V804M": "Proto-oncogene tyrosine-protein kinase receptor Ret (RET, Homo sapiens, UniProt P07949, V804M)", "note": "Each line is one published result; the experiments were not run side by side."}
{"Compound": "C1=C/COCc2cc(ccc2OCCN2CCCC2)Nc2nccc(n2)-c2cccc(c2)COC/1", "target": "Proto-oncogene tyrosine-protein kinase receptor Ret (RET, Homo sapiens, UniProt P07949, M918T)", "observed": "binding", "concentration": "0.1 µM", "endpoint": "remaining binding", "value": "100%"}
{"Compound": "CCCCC(=O)Nc1ccc(-c2ccc3ncn(CCC)c(=O)c3c2)cn1", "target": "Proto-oncogene tyrosine-protein kinase receptor Ret (RET, Homo sapiens, UniProt P07949, V804L)", "observed": "binding", "method": "competition with immobilised ligand", "concentration": "0.5 µM", "endpoint": "remaining binding", "value": "100%"}
{"Compound": "CC#CC(=O)N1CCC[C@H]1c1nc(-c2ccc(C(=O)Nc3ccccn3)cc2)c2c(N)nccn12", "target": "RET", "observed": "enzyme activity", "mode": "inhibitor", "concentration": "1 µM", "endpoint": "inhibition", "value": "7%"}
{"Compound": "COc1ccc2oc(-c3ccc4nc(N)oc4c3)c/c(=N\\c3ccccc3NC(=O)CCN)c2c1", "target": "RET", "observed": "binding", "concentration": "1 µM", "endpoint": "remaining binding", "value": "109%"}
{"Compound": "Cc1ccc(NC(=O)c2ccnc(C(F)(F)F)c2)cc1-c1cc(OCCO)nc(N2CCOCC2)c1", "target": "RET V804M", "observed": "binding", "concentration": "1 µM", "endpoint": "remaining binding", "value": "98%"}
{"Compound": "N#Cc1ccc(NC(=O)Nc2ccccc2)cc1", "target": "RET", "observed": "cell-free assay", "method": "competition with immobilised ligand", "concentration": "25 µM", "endpoint": "remaining binding", "value": "100%"}
{"Compound": "CN1CCN(C(=O)c2ccc(NC(=O)Nc3ccc(N(C)c4ccnc(Nc5ccc(CS(C)(=O)=O)cc5)n4)cc3)cc2)CC1", "target": "RET V804M", "observed": "binding", "concentration": "1 µM", "endpoint": "remaining binding", "value": "0.5%"}
{"Compound": "CO[C@@H]1[C@H](N(C)C(=O)c2ccccc2)C[C@H]2O[C@]1(C)n1c3ccccc3c3c4c(c5c6ccccc6n2c5c31)C(=O)NC4", "target": "RET", "observed": "enzyme activity", "mode": "inhibitor", "concentration": "1 µM", "endpoint": "inhibition", "value": "95%"}
